Source: ChEMBL document CHEMBL1123757, “Selective thromboxane synthetase inhibitors and antihypertensive agents. New derivatives of 4-hydrazino-5H-pyridazino[4,5-b]indole, 4-hydrazinopyridazino[4,5-a]indole, and related compounds” (J Med Chem, 1987)

Legend:
[1] = Effect on thromboxane synthetase activity on in vitro platelet aggregation induced by AA at 10e -5 M expressed as percent increase in PGE-2; type: functional, Homo sapiens
Outline: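 Human citrated PRP adjusted to 200 000 […], compound at 10^-5 M final in saline/10% ethylene glycol, incubated at 37 °C. Aggregation induced with arachidonic acid 0.6 mM and read by Born absorbance aggregometry. PGE2 and TXB2 in the aggregated samples measured by radioimmunoassay. n = 5.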

Rattus norvegicus [2] = assay: Percent increase in cardiac rhythm, directly measured on carotid (iv on the jugular vein) of spontaneously hypertensive rats at 1 mg/kg after 60 minutes; type: functional, Heart
Outline: (§1)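 Anesthetized (sodium pentobarbital, 70 mg/kg) male and female Okamoto SHR, 8 weeks old, 300–350 g. Given iv into the jugular vein in normal saline. Arterial pressure and cardiac rhythm are recorded directly from the carotid by polygraph at set times after dosing. Each is expressed as percent change from the pre-dose control value.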

Homo sapiens [3] = species on record: Homo sapiens; assay: In vitro inhibition of platelet aggregation induced by ADP-II (PRP incubated for 5 minutes at 37 degree C) at 10e-5 M; type: functional
Outline: (§2)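 Human venous blood anticoagulated with 3.8% sodium citrate (1:9). PRP from centrifugation at 800 rpm for 10 min at room temperature. Count adjusted with PPP to […]. Compound in saline with 10% ethylene glycol is added to PRP and incubated at 37 °C before the agonist. Agonists: ADP 2×10^-5 M, AA 0.6 mM, PGH2 2.8 μM, adrenaline 0.6 μM. Born absorbance aggregometry; n = 5.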

Rattus norvegicus [4] = assay: Antihypertensive activity in spontaneously hypertensive rats (SHR) measured by percentage fall in cardiac rhythm (CR) at 25 mg/kg administered intraperitoneally at 3 h; type: functional, Heart; settings: route intraperitoneal
Outline: (§3)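 Unanesthetized Okamoto-strain SHR, male and female, 8 weeks old, 300–350 g, systolic pressure ≥190 mmHg, heart rate 400–650 beats/min; five animals per dose. Given ip at 2.5 mL/kg, dissolved or suspended in normal saline or saline with 0.2% (carboxymethyl)cellulose and 1.0% Tween 80. Tail AP and CR recorded by mechanical transduction at set times; reported as percentage fall from control.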

Cavia porcellus = assay: Effect on thromboxane synthetase activity (ex vivo) at 100 mg/kg expressed as percent increase in PGE-2; type: functional
Outline: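 Fasted male or female guinea pigs (250–300 g, five per group) dosed orally in normal saline or saline with 0.2% (carboxymethyl)cellulose/1.0% Tween 80; controls given vehicle. Under ether, cardiac blood collected into 3.8% citrate. PRP adjusted to […] and aggregation induced by ADP (second wave) or AA, read by absorbance aggregometry. PGE2 and TXB2 measured by RIA.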

Rattus norvegicus [5] = assay: Percent fall in systolic blood pressure, directly measured on carotid (iv on the jugular vein) of spontaneously hypertensive rats at 1 mg/kg after 30 minutes; type: functional, Artery; outline: as §1
Rattus norvegicus [6] = assay: Antihypertensive activity in spontaneously hypertensive rats (SHR) measured by percentage fall in cardiac rhythm (CR) at 25 mg/kg administered intraperitoneally at 1 h; type: functional, Heart; settings: route intraperitoneal; outline: as §3
Rattus norvegicus [7] = assay: Antihypertensive activity in spontaneously hypertensive rats (SHR) measured by percentage fall in arterial pressure (AP) at 25 mg/kg administered intraperitoneally at 24 h; type: functional, Artery; settings: route intraperitoneal; outline: as §3
Rattus norvegicus [8] = assay: Antihypertensive activity in spontaneously hypertensive rats (SHR) measured by percentage fall in cardiac rhythm (CR) at 25 mg/kg administered intraperitoneally at 24 h; type: functional, Heart; settings: route intraperitoneal; outline: as §3
Rattus norvegicus [9] = assay: Percent fall in systolic blood pressure, directly measured on carotid (iv on the jugular vein) of spontaneously hypertensive rats at 1 mg/kg after 120 minutes; type: functional, Artery; outline: as §1
Rattus norvegicus [10] = assay: Antihypertensive activity in spontaneously hypertensive rats (SHR) measured by percentage fall in arterial pressure (AP) at 25 mg/kg administered perorally at 24 h; type: functional, Artery; settings: route oral
Outline: (§4)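 Oral dosing at 2.5 mL/kg to unanesthetized male and female Okamoto-strain SHR (8 weeks old, 300–350 g, systolic pressure ≥190 mmHg, heart rate 400–650 beats/min), five per dose. Vehicle was normal saline or saline with 0.2% (carboxymethyl)cellulose and 1.0% Tween 80. AP measured on the tail by mechanical transduction at set times; expressed as percentage fall from control.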

Rattus norvegicus [11] = assay: Antihypertensive activity in spontaneously hypertensive rats (SHR) measured by percentage fall in arterial pressure (AP) at a dose of 25 mg/kg administered perorally at 1 h; type: functional, Artery; settings: route oral; outline: as §4
Rattus norvegicus [12] = assay: Percent increase in cardiac rhythm, directly measured on carotid (iv on the jugular vein) of spontaneously hypertensive rats at 1 mg/kg after 15 minutes; type: functional, Heart; outline: as §1
[13] = Effect on PGI-2 release from rat aortic tissue at a final concentration of 10e -4 for an incubation time of 30 minutes; type: functional
Outline: (§5)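 Female Wistar rats (200–220 g) received heparin 200 IU/kg ip and were killed 10 min later. Aortic pieces of about 25 mm² were washed in ice-cold oxygenated Krebs–Henseleit buffer, then incubated in 1 mL buffer at 37 °C. Compound at 10^-4 M final was added 10 min before tissue transfer. PGI2 release was read as antiaggregatory activity of the incubate on ADP (2×10^-6 M)-induced human PRP aggregation and by 6-keto-PGF1α RIA. n = 4.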

Rattus norvegicus [14] = assay: Antihypertensive activity in spontaneously hypertensive rats (SHR) measured by percentage fall in arterial pressure (AP) at 25 mg/kg administered intraperitoneally at 5 h; type: functional, Artery; settings: route intraperitoneal; outline: as §3
[15] = Effect on PGI-2 release from rat aortic tissue at a final concentration of 10e -4 for an incubation time of 10 minutes; type: functional; outline: as §5
Rattus norvegicus [16] = assay: Antihypertensive activity in spontaneously hypertensive rats (SHR) measured by percentage fall in arterial pressure (AP) at 1 mg/kg administered intraperitoneally at 3 h; type: functional, Artery; settings: route intraperitoneal; outline: as §3
[17] = Effect on PGI-2 release from rat aortic tissue at a final concentration of 10e -4 for an incubation time of 35 minutes; type: functional; outline: as §5
Rattus norvegicus [18] = assay: Antihypertensive activity in spontaneously hypertensive rats (SHR) measured by percentage fall in cardiac rhythm (CR) at 1 mg/kg administered intraperitoneally at 1 h; type: functional, Heart; settings: route intraperitoneal; outline: as §3
Homo sapiens [19] = species on record: Homo sapiens; assay: In vitro inhibition of platelet aggregation induced by adrenaline at 10e-5 M; type: functional; outline: as §2
[20] = Acute toxicity in mice was expressed as lethal dose; type: organism-based; settings: mouse, in vivo
Outline: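 Swiss male mice, 20 ± 2 g, dosed ip at four or more dose levels. LD50 calculated 7 days after drug administration by probit analysis (Miller and Tainter).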

Rattus norvegicus [21] = assay: Antihypertensive activity in spontaneously hypertensive rats (SHR) measured by percentage fall in cardiac rhythm (CR) at 1 mg/kg administered intraperitoneally at 3 h; type: functional, Heart; settings: route intraperitoneal; outline: as §3
Rattus norvegicus [22] = assay: Antihypertensive activity in spontaneously hypertensive rats (SHR) measured by percentage fall in arterial pressure (AP) at 1 mg/kg administered intraperitoneally at 1 h; type: functional, Artery; settings: route intraperitoneal; outline: as §3
Rattus norvegicus [23] = assay: Percent fall in systolic blood pressure, directly measured on carotid (iv on the jugular vein) of spontaneously hypertensive rats at 1 mg/kg after 60 minutes; type: functional, Artery; outline: as §1
Rattus norvegicus [24] = assay: Antihypertensive activity in spontaneously hypertensive rats (SHR) measured by percentage fall in arterial pressure (AP) at 25 mg/kg administered perorally at 5 h; type: functional, Artery; settings: route oral; outline: as §4
Rattus norvegicus [25] = assay: Percent increase in cardiac rhythm, directly measured on carotid (iv on the jugular vein) of spontaneously hypertensive rats at 1 mg/kg after 30 minutes; type: functional, Heart; outline: as §1

COc1ccc2[nH]c3c(NN)nncc3c2c1.Cl
Increase [1]: 47% | Increase (Rattus norvegicus [2]): 10% | inhibition at 10 µM (Homo sapiens [3]): 100% | Decrease in CR (Rattus norvegicus [4]): 19% | Increase (Cavia porcellus): 35% | Decrease in blood pressure (Rattus norvegicus [5]): 40% | Decrease in CR (Rattus norvegicus [6]): 22% | Decrease in AP (Rattus norvegicus [7]): 10% | Decrease in CR (Rattus norvegicus [8]): 38% | Decrease in blood pressure (Rattus norvegicus [9]): 40% | Decrease in AP (Rattus norvegicus [10]): 15% | Decrease in AP (Rattus norvegicus [11]): 50% | Increase (Rattus norvegicus [12]): 11% | Inhibition [13]: 35% | Decrease in AP (Rattus norvegicus [14]): 50% | Inhibition [15]: 50% | Decrease in AP (Rattus norvegicus [16]): 5% | Inhibition [17]: 25% | Decrease in CR (Rattus norvegicus [18]): 9% | inhibition at 10 µM (Homo sapiens [19]): 100% | LD50 [20]: 225 mg/kg | Decrease in CR (Rattus norvegicus [21]): 8% | Decrease in AP (Rattus norvegicus [22]): 32% | Decrease in blood pressure (Rattus norvegicus [23]): 60% | Decrease in AP (Rattus norvegicus [24]): 34% | Increase (Rattus norvegicus [25]): 12%
